These results are taken from ChEMBL document CHEMBL1138539, “Synthesis of new 2-(5-substituted-3-phenyl-2-pyrazolinyl)-1,3-thiazolino[5,4-b]quinoxaline derivatives and evaluation of their antiamoebic activity” (Eur J Med Chem, 2009).

Bounds are passed on as bounds.

Data set [1] relates to Entamoeba histolytica. In words: Antiamnesic activity against Entamoeba histolytica HM-1:IMSS after 72 hrs by trypan blue exclusion method. It counts as functional, organism-based. Put shortly:
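Trophozoites grown in TYIS-33 medium and tested by microdilution; amoebae counted by haemocytometer, viability confirmed by trypan blue exclusion. Compounds in DMSO (1 mg/ml stock), two-fold serial dilutions, with medium blanks and untreated controls. After incubation, wells washed in warm 0.9% NaCl, methanol-fixed, eosin-stained, dye released in 0.1 N NaOH, OD 490 nm. IC50 from linear regression of % inhibition versus log dose.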

Data set [2] is described as follows: Cytotoxicity against human kidney epithelial cells after 44 hrs by MTT assay. As to conditions: Epithelial cell. It counts as ADME, cell-based.
Data set [3] has as its system Entamoeba histolytica. In words: Antiamoebic activity against Entamoeba histolytica HM-1:IMSS after 72 hrs by microdilution method. Background: Broth dilution looks for growth in wells or tubes with falling amounts of substance.
Data set [4] is described as follows: Safety index, ratio of IC50 for human kidney epithelial cells to IC50 for Entamoeba histolytica HM-1:IMSS.

Broadly, the IC50 is the concentration at which inhibition is half-maximal. Read a low IC50 as greater potency in that assay. As to `Cc1ccc(/C=C/C(=O)c2ccccc2)cc1`, in data set [1], the 50% inhibitory concentration (IC50) worked out at 2120 nM.
In the case of `O=C(/C=C/c1ccc(Cl)c(Cl)c1)c1ccccc1`, the results for the IC50 in data set [2] and in data set [3] were over 50000 nM and 2010 nM, respectively. In addition, the selectivity ratio in data set [4] (human kidney epithelial cells) is over 24.9.
Consider `CC(C)c1ccccc1/C=C/C(=O)c1ccccc1`, for which the IC50 was 3480 nM in data set [1] and over 46000 nM in data set [2]. For the same compound, the selectivity ratio in data set [4] (human kidney epithelial cells) is over 13.2.
For the compound `O=C(/C=C/c1ccccc1Cl)c1ccccc1`, the IC50 is over 50000 nM in data set [2] and 2600 nM in data set [3]. The selectivity ratio in data set [4] (human kidney epithelial cells) is over 19.2.
Consider `CCc1ccccc1/C=C/C(=O)c1ccccc1`, for which the figures for the IC50 in data set [1] and in data set [2] were 1790 nM and over 50000 nM, respectively. Besides, the selectivity ratio in data set [4] (human kidney epithelial cells) was over 27.9.
For `Cc1ccc(C2CC(c3ccccc3)=NN2C(N)=S)cc1` (stereo not given) the same measures were 1580 nM, over 50000 nM and over 31.7.
For the compound `Cc1ccc(C2CC(c3ccccc3)=NN2c2nc3nc4ccccc4nc3s2)cc1` (stereo not given), the results for the IC50 in data set [1] (in the assay text read “Antiamoebic” for “Antiamnesic”) and in data set [2] were 300 nM and over 14000 nM, respectively. Besides, the selectivity ratio in data set [4] (human kidney epithelial cells) is over 46.4.
For the compound `Cc1cc(C)c(C2CC(c3ccccc3)=NN2c2nc3nc4ccccc4nc3s2)c(C)c1` (stereo not given), the IC50 is over 35000 nM in data set [2] and 3200 nM in data set [3]. The selectivity ratio in data set [4] (human kidney epithelial cells) is over 10.8.
With `CCc1ccccc1C1CC(c2ccccc2)=NN1C(N)=S` (stereo not given), the results for the IC50 in data set [1] and in data set [2] were 1610 nM and over 50000 nM, respectively. Moreover, the selectivity ratio in data set [4] (human kidney epithelial cells) is over 31.1.
With `CC(C)c1ccccc1C1CC(c2ccccc2)=NN1C(N)=S` (stereo not given), the IC50 in data set [2] is over 50000 nM; in data set [3], 230 nM. Besides, the selectivity ratio in data set [4] (human kidney epithelial cells) was over 217.
Regarding `Clc1cccc(C2CC(c3ccccc3)=NN2c2nc3nc4ccccc4nc3s2)c1Cl` (stereo not given), the half-maximal inhibitory concentration (IC50) in data set [2] was over 50000 nM; in data set [3] it was 890 nM. The selectivity ratio in data set [4] (human kidney epithelial cells) is over 56.2.
Turning to `Clc1ccccc1C1CC(c2ccccc2)=NN1c1nc2nc3ccccc3nc2s1` (stereo not given), the concentration for half-maximal inhibition (IC50) in data set [2] was over 50000 nM; in data set [3] it was 1900 nM. In addition, the selectivity ratio in data set [4] (human kidney epithelial cells) is over 26.3.
Turning to `c1ccc(C2=NN(c3nc4nc5ccccc5nc4s3)C(c3c[nH]c4ccccc34)C2)cc1` (stereo not given), the IC50 was 1290 nM in data set [1] and over 18000 nM in data set [2]. Besides, the selectivity ratio in data set [4] (human kidney epithelial cells) is over 14.
For `CC(C)c1ccccc1C1CC(c2ccccc2)=NN1c1nc2nc3ccccc3nc2s1` (stereo not given), the values for the IC50 in data set [2] and in data set [3] were over 50000 nM and 170 nM, respectively. For the same compound, the selectivity ratio in data set [4] (human kidney epithelial cells) is over 294.
For `O=C(/C=C/c1c[nH]c2ccccc12)c1ccccc1`, the half-maximal inhibitory concentration (IC50) is 1800 nM in data set [1] and over 44000 nM in data set [2]. Further, in data set [4] (human kidney epithelial cells), the selectivity ratio was over 24.4.
For the compound `NC(=S)N1N=C(c2ccccc2)CC1c1c[nH]c2ccccc12` (stereo not given), the results for the IC50 in data set [1] and in data set [2] were 1770 nM and over 54000 nM, respectively. The selectivity ratio in data set [4] (human kidney epithelial cells) was over 30.5.
For the compound `NC(=S)N1N=C(c2ccccc2)CC1c1ccccc1Cl` (stereo not given), the IC50 in data set [2] was over 50000 nM; in data set [3], 2230 nM. For the same compound, in data set [4] (human kidney epithelial cells), the selectivity ratio is over 22.4.
On to `Cc1cc(C)c(/C=C/C(=O)c2ccccc2)c(C)c1`, for which the IC50 is over 50000 nM in data set [2] and 1410 nM in data set [3]. For the same compound, in data set [4] (human kidney epithelial cells), the selectivity ratio is over 35.5.
As to `NC(=S)N1N=C(c2ccccc2)CC1c1ccccc1` (stereo not given), the results for the IC50 in data set [1] and in data set [2] were 1610 nM and over 50000 nM, respectively. Also, in data set [4] (human kidney epithelial cells), the selectivity ratio was over 31.1.
Consider `Cc1cc(C)c(C2CC(c3ccccc3)=NN2C(N)=S)c(C)c1` (stereo not given), for which the IC50 is over 50000 nM in data set [2] and 4370 nM in data set [3]. In data set [4] (human kidney epithelial cells), the selectivity ratio was over 11.4.
For `c1ccc(C2=NN(c3nc4nc5ccccc5nc4s3)C(c3ccccc3)C2)cc1` (stereo not given), the figures for the IC50 in data set [1] and in data set [2] were 1490 nM and over 50000 nM, respectively. In addition, the selectivity ratio in data set [4] (human kidney epithelial cells) was over 33.5.
Regarding `CCc1ccccc1C1CC(c2ccccc2)=NN1c1nc2nc3ccccc3nc2s1` (stereo not given), the half-maximal inhibitory concentration (IC50) in data set [1] was 1490 nM; in data set [2] it was over 50000 nM. Also, the selectivity ratio in data set [4] (human kidney epithelial cells) is over 33.5.
For `O=C(/C=C/c1ccccc1)c1ccccc1` [CHALCONE] the same measures were 1700 nM, over 50000 nM and over 29.4.
As to `Cc1ncc([N+](=O)[O-])n1CCO` [METRONIDAZOLE], the IC50 in data set [2] is over 100000 nM; in data set [3] it was 1800 nM. Moreover, the selectivity ratio in data set [4] (epithelial cell) was over 55.6.
